The values that follow come from ChEMBL document CHEMBL1131572, “A potent, orally bioavailable benzazepinone growth hormone secretagogue” (1998).

The species named for the assay is Rattus norvegicus. As to the kind of experiment: In vitro growth hormone (GH) releasing activity in rat primary pituitary cells. It counts as functional. The settings on record: Pituitary gland cell, read-out: ED50 (the source's name). The essentials:
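Rat anterior pituitaries dispersed with 0.2% collagenase and 0.2% hyaluronidase, then cultured 3–4 days at 37 °C, 5% CO₂, in DMEM with 10% horse serum and 2.5% FBS. Cells washed in medium with 25 mM HEPES pH 7.4, then exposed in quadruplicate to serially diluted agents (final 1% DMSO) for 15 min at 37 °C. Medium GH measured by double-antibody RIA; ED₅₀ = dose giving 50% maximal GH release.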
Consider `CC(C)NC(=O)NCc1ccccc1-c1ccc(CN2C(=O)[C@H](NC(=O)C(C)(C)N)CCc3ccccc32)cc1`, for which the EC50 is 270 nM.
The value for `CC(=O)NCc1ccccc1-c1ccc(CN2C(=O)[C@H](NC(=O)CC(C)(C)N)CCc3ccccc32)cc1` was 200 nM.
To `CC(C)(N)C(=O)N[C@@H]1CCc2ccccc2N(Cc2ccc(-c3ccccc3CNC(N)=O)cc2)C1=O` belongs 21 nM; to `CC(C)(N)C(=O)N[C@@H]1CCc2ccccc2N(Cc2ccc(-c3ccccc3-c3nn[nH]n3)cc2)C1=O`, 30 nM; to `CC(C)(N)C(=O)N[C@@H]1CCc2ccccc2N(Cc2ccc(-c3ccccc3CNC(=O)NC3CC3)cc2)C1=O`, 45 nM.
The value for `CCNC(=O)NCc1ccccc1-c1ccc(CN2C(=O)[C@H](NC(=O)C(C)(C)N)CCc3ccccc32)cc1` was 6 nM; that for `CNC(=O)NCc1ccccc1-c1ccc(CN2C(=O)[C@H](NC(=O)C(C)(C)N)CCc3ccccc32)cc1` was 1 nM.
As for `CC(C)(N)CC(=O)N[C@@H]1CCc2ccccc2N(Cc2ccc(-c3ccccc3C(N)=O)cc2)C1=O`, the EC50 stood at 80 nM.
To `CC(C)(N)CC(=O)N[C@@H]1CCc2ccccc2N(Cc2ccc(-c3ccccc3CN)cc2)C1=O` belongs greater than 1000 nM.
The value for `CC(C)(N)C(=O)N[C@@H]1CCc2ccccc2N(Cc2ccc(-c3ccccc3CNC(=O)NCc3ccccc3)cc2)C1=O` was 390 nM.
Turning to `CN(C)C(=O)NCc1ccccc1-c1ccc(CN2C(=O)[C@H](NC(=O)C(C)(C)N)CCc3ccccc32)cc1`, the EC50 was 60 nM.
Regarding `CNC(=O)Nc1ccccc1-c1ccc(CN2C(=O)[C@H](NC(=O)CC(C)(C)N)CCc3ccccc32)cc1`, the EC50 amounted to 50 nM.
To `CC(C)(N)C(=O)N[C@@H]1CCc2ccccc2N(Cc2ccc(-c3ccccc3CNC(=O)NCCO)cc2)C1=O` belongs 2 nM.
Take `CC(C)(N)CC(=O)N[C@@H]1CCc2ccccc2N(Cc2ccc(-c3ccccc3-c3nn[nH]n3)cc2)C1=O`: the EC50 stood at 60 nM.
To `CNC(=O)NCCc1ccccc1-c1ccc(CN2C(=O)[C@H](NC(=O)C(C)(C)N)CCc3ccccc32)cc1` belongs 40 nM.
Consider `CCCNC(=O)NCc1ccccc1-c1ccc(CN2C(=O)[C@H](NC(=O)C(C)(C)N)CCc3ccccc32)cc1`, for which the EC50 turned out to be 144 nM.
The value for `CNC(=O)NCc1ccccc1-c1ccc(CN2C(=O)[C@H](NC(=O)CC(C)(C)N)CCc3ccccc32)cc1` was 6 nM.
